Screens: PubChem BioAssay, The Scripps Research Institute Molecular Screening Center
CHRM5 antagonist = antagonists of human muscarinic M5 receptor (CHRM5); CHO-hM5 cells, Fluo-8 calcium fluorescence, ACh EC80; inhibition, % at 3 µM; 360,000 tested, 0.59% active; AID 624040;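 active means inhibition above a per-plate cutoff, the mean of that plate's test compounds plus 3 SD, cut at about 27% in these data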;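 further: 0% = acetylcholine EC80 with DMSO and 100% = DMSO without agonist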
CHRM1 PAM = human CHRM1 positive allosteric modulation | P11229 | CHO-K1 hM1, Fluo-8 calcium fluorescence, ACh EC20; 0% = ACh EC20, 100% = maximal ACh | activation, % at 3 µM | 360,000 tested, 0.088% active; in the data active means activation above about 19%, passing the limit was not always enough
Target sequence (P11229 whole entry, looked up): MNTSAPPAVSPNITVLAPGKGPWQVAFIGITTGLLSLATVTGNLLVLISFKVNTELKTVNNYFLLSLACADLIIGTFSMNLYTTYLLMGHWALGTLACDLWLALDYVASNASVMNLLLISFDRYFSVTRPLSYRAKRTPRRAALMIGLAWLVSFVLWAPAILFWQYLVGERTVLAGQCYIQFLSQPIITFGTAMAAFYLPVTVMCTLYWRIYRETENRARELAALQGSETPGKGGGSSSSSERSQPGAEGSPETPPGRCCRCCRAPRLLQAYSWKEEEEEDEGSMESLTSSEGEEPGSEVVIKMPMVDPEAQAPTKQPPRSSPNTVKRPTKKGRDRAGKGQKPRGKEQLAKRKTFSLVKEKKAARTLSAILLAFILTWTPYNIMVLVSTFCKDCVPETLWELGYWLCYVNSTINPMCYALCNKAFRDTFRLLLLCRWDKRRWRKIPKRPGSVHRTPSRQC
M1 antag = antagonists of human M1 muscarinic receptor | CHO-K1 hM1, Fluo-8 calcium fluorescence, ACh EC80 antagonist | 360,000 tested, 1.3% active | inhibition, % at 3 µM | P11229;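 active means percent inhibition above its own plate's cutoff, namely the mean of that plate's compound wells plus 3 SD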;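 further: peak over basal fluorescence ratio during 140 s after agonist addition; 0% = ACh EC80 plus DMSO and 100% = DMSO alone without agonist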
CHRM5 agonist = CHRM5 agonism in calcium assay; CHO-K1 hM5 cells, Fluo-8 calcium fluorescence; 0% DMSO wells, 100% maximal acetylcholine response; activation, % at 3 µM; 360,000 tested, 0.19% active; AID 624037;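 active means activation above the run's mean over test compounds plus 3 SD, cut at about 23% in these data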;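 further: signal is peak over basal fluorescence ratio across the kinetic read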
M1 ag = agonists of human M1 muscarinic receptor | CHO-K1 hM1, Fluo-8 calcium fluorescence, agonist mode; 0% DMSO, 100% acetylcholine EC100 | activation, % at 3 µM | 360,000 tested, 0.33% active | AID 588814;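 active means activation above the run's mean compound activation plus 3 SD, cut at about 16% in these data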;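 further: peak over basal fluorescence ratio within a 140 s kinetic read after compound addition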
CHRM5 PAM = positive allosteric modulators of human muscarinic M5 receptor. CHO-K1 hM5, Fluo-8 calcium, ACh EC20 PAM; 0% = ACh EC20, 100% = ACh EC100. activation, % at 3 µM. 360,000 tested, 0.3% active;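 active means activation above the run cutoff, the mean activation of all test compounds plus 3 SD, cut at about 18% in these data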
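System – CHO-K1 hM5 cells · Compound – 3 µM, single dose · Incubation – compound preincubation 140 s before EC20 acetylcholine addition · Technique – Fluo-8 calcium fluorescence · Measure – Max/basal fluorescence ratio as % of EC20–EC100 ACh window · Benchmarks – low control EC20 acetylcholine (0%), high control EC100 acetylcholine (100%) · Replication – singlicate, one well per test compound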
Numbers without * were called inactive; . = no result given. Only some compounds are listed: those with a hit (about 2.2% of all), similar ones and a draw of the others.

SMILES	CHRM5 antagonist	CHRM1 PAM	M1 antag	CHRM5 agonist	M1 ag	CHRM5 PAM
O=NN1CCN(c2ccncc2S(=O)(=O)N2CCCCC2)CC1	12.0	8.7	-8.8	-5.2	-0.7	3.1
CC1CCc2c(sc(/N=C/N(C)C)c2C#N)C1 (configuration not stated)	-10.2	-6.5	13.0	-5.6	-9.6	20.3*
Cc1ccccc1Cc1c(C)nc2ncnn2c1C	4.1	7.3	1.9	0.1	-6.4	-0.4
O=C(CSc1nc(C(F)(F)F)cc(=O)[nH]1)N1CCC(Cc2ccccc2)CC1	3.6	-0.3	1.4	-10.4	-1.5	-21.1
Cc1c2cnn(CC(=O)NCCN3CCOCC3)c(=O)c2c(C)n1Cc1ccccc1	18.2	-14.0	32.5*	4.3	-4.1	-7.5
O=C(Nc1ccccc1)Nc1ccccc1NS(=O)(=O)c1cccs1	3.4	-7.9	4.7	8.0	0.3	-15.1
Cc1ccc2c(CNCc3ccccc3)cc(=O)oc2c1	7.6	7.6	-8.0	-2.5	-3.4	-1.5
O=C(N/N=C/c1ccc2c(c1)OCO2)C1CC1	-5.7	5.8	-7.8	-1.4	-3.1	17.4
O=C(CNC(=O)c1ccccc1F)NCCc1ccccc1F	9.7	-10.0	27.9*	-0.2	-2.5	-8.4
CC(=O)Nc1ccc(N/C(N)=N/c2nc(C)cc(C)n2)cc1	-2.9	1.5	-2.6	-2.9	-12.5	3.7
CCCCC1(C)NC(=O)N(CC(=O)N2CCc3ccccc32)C1=O (configuration not stated)	-1.6	2.2	-1.1	-2.3	-5.8	1.2
CCCC[C@@H]1CNCCN1CCc1cc(C(F)(F)F)cc(C(F)(F)F)c1	18.8	-27.3	33.6*	-12.9	-11.8	-38.2
Cc1ccc(NC(=O)C(C)N2CCc3ccccc3C2)cc1 (configuration not stated)	13.8	-3.6	6.4	-1.8	-8.9	-7.0
O=C(CCn1ccc2cc(S(=O)(=O)N3CCCC3)ccc21)NCCc1ccccc1	28.6*	17.4	2.8	0.8	-3.6	26.1*
Cc1cc(-c2nnc(SCC(=O)Nc3nccs3)o2)no1	-14.7	11.8	-12.3	6.5	-0.2	19.8*
CN(c1ccccc1C(=O)Nc1ccc(S(=O)(=O)N2CCOCC2)cc1)S(=O)(=O)c1ccccc1	3.9	-26.8	42.7*	-3.2	-11.0	-2.0
CC(C)(C)OC(=O)NCc1ccc(CNC(=O)c2[nH]cnc2C(=O)NC2CCN(C(=O)OC(C)(C)C)CC2)cc1	0.9	-18.6	34.5*	6.3	4.0	-23.7
Cc1cccc(C(=O)NN2S(=O)(=O)c3ccccc3S2(=O)=O)c1	9.5	5.4	32.9*	0.3	-2.5	-7.3
O=C(Nc1ccccc1C1CC1)c1cccs1	4.7	-2.4	14.2	0.0	-2.8	-0.7
O=C(Cc1ccc(S(=O)(=O)N2CCCC2)s1)N1CCN(c2ccccc2)CC1	5.1	4.0	-0.2	0.6	-5.3	10.3
O=C(NNC(=S)Nc1ccccc1)c1cccs1	-0.9	9.8	-9.4	0.6	-5.2	-2.1
CCCCOCCCNc1ncnc2c1[nH]c1ccccc12	28.3*	-22.0	35.3*	5.7	3.6	-17.6
O=c1c(Cl)c(Cl)cnn1Cc1nnc(-c2ccccc2Br)o1	100.5*	-35.4	94.0*	80.3*	85.7*	-21.1
Cc1cccc(C(=O)NCc2nnc(SCC(=O)Nc3nncs3)n2C)c1	-17.1	1.3	-0.8	0.2	-6.5	8.5
CCOC(=O)N1CCN(C(=S)Nc2ccccc2C(C)C)CC1	6.5	-7.1	17.2	9.4	10.1	-3.9
SMILES	CHRM5 antagonist	CHRM1 PAM	M1 antag	CHRM5 agonist	M1 ag	CHRM5 PAM
CCn1c(=O)n(CCc2ccccc2)c(=O)c2c3c(sc21)CCCC3	0.7	-6.6	5.5	-2.5	-1.6	-1.1
COc1ccc(C(=O)Nc2ccc(OCC(F)(F)C(F)F)c(C(F)(F)F)c2)cc1OC	5.5	0.6	-18.4	-5.9	-3.2	-0.1
CC1CCN(C(=O)CNC(=O)c2ccc(Cl)cc2Cl)CC1	4.8	21.8*	-23.3	-1.2	1.4	-2.4
Cn1c(=O)c(C(=O)COc2ccc(C#N)cc2)c(N)n(Cc2ccccc2)c1=O	12.3	-6.4	9.5	38.0*	28.0*	-17.8
Cc1onc(-c2c(Cl)cccc2Cl)c1C(=O)c1c[nH]c(C(=O)NCCCN2CCOCC2)c1	-0.8	-22.4	76.1*	-7.0	-5.5	-1.7
COc1cc2cc(C(=O)NCCc3c[nH]c4ccccc34)c(N)nc2cc1OC	25.1	.	.	24.0*	.	-22.0
COc1cc(/C=C/C(=O)CC(=O)/C=C/c2ccc(O)c(OC)c2)ccc1O	23.2	-20.4	23.9	14.3	18.9*	-10.5
CC(Oc1ccccc1)c1nnc(SCC(=O)NC2CC2)n1C (configuration not stated)	3.1	10.8	-10.8	-3.6	0.4	-7.1
C=CCn1c2ccccc2c2nnc(SCC(N)=O)nc21	4.6	8.3	-18.9	-1.5	-4.4	-1.1
CCOc1cc(CN2CCCC(C(=O)c3cccc(C(F)(F)F)c3)C2)ccc1O (configuration not stated)	5.5	-21.8	32.2*	-14.6	-7.5	-7.2
Cc1ccc(S(=O)(=O)N2CCOCC2)cc1NC(=O)COC(=O)COc1ccc(C#N)cc1	-3.0	-1.3	3.1	1.8	-0.8	-1.8
CCc1nc2ccc(C(=O)N(C)CCCN(C)C)cn2c1N(C)CCCc1ccccc1	8.8	-26.7	31.7*	-3.2	-10.2	-13.0
c1ccc(CN2CCN(Cc3nnc(-c4ccccc4)o3)CC2)cc1	8.0	-15.6	34.8*	-18.2	-6.5	-23.1
CN(C)c1ccc(CNn2cnnc2SCC(=O)NC(C)(C)C)cc1	16.1	-13.9	42.0*	3.1	-2.1	-16.8
Cc1ccc(-c2c(C(=O)N/N=C/c3cccs3)nnn2-c2nonc2N)cc1	-4.0	21.4	-20.7	17.5	18.3*	5.3
CCOc1ccccc1N1CCN(C(=O)c2cc(-c3cc(OC)ccc3OC)nc3ccccc23)CC1	19.5	-9.8	32.7*	2.2	-1.4	-11.2
COc1cccc(/C=C2\CCC(C3CCCC3)C2=O)c1 (configuration not stated)	-5.6	15.5	-8.4	-1.5	-2.3	4.0
O=C(Nc1ccc(Cl)cc1)Nc1csc([N+](=O)[O-])c1	37.4*	-2.6	28.9	6.1	7.5	-32.6
